Key:
C6 [1] = test: Ratio of treated and control C6 glioma cell tumor mass in mice at 10 mg/kg peroral dose, days 1-15 administration; type: functional, Mus musculus; details: route oral
Outline: (§1)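 Nude mice (NCr nu/nu), 6–8 per group, 18–22 g, tumor fragments implanted in right axilla on day 0 (A431, C6, MCF-7, or NIH3T3 carrying human PDGF receptor), dosed by average cage weight; vehicle 50 mM sodium lactate buffer pH 4.0 unless suspended in 0.5% methyl cellulose. %T/C = median treated/median control tumor mass ×100, last therapy day.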

[2] = target: Fibroblast growth factor receptor 1 (Homo sapiens, UniProt P11362); test: Inhibition of fibroblast growth factor receptor (FGFr)
Chain of Fibroblast growth factor receptor 1 (P11362 whole entry): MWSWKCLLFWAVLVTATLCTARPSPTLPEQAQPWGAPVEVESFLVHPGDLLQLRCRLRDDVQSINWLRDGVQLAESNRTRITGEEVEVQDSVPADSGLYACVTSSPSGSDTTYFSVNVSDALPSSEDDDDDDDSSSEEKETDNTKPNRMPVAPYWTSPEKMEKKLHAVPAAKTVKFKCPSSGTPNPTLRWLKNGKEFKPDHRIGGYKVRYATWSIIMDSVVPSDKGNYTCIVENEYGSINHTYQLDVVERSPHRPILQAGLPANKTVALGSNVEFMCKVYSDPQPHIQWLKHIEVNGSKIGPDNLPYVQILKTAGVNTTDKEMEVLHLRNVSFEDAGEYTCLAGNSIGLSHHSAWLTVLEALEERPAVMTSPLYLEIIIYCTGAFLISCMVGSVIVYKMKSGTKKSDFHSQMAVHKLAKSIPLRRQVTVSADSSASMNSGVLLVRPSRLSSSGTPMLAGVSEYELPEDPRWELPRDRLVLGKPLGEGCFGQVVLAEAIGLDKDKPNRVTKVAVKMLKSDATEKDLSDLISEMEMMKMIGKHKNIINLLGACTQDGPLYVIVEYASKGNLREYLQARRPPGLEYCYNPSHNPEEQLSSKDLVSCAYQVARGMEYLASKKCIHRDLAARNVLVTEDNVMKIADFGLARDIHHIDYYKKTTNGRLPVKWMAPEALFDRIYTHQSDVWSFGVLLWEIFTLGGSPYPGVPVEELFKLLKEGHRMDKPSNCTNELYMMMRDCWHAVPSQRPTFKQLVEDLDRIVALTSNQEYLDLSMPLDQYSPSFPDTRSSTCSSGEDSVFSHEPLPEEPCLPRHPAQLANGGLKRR
Outline: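 Recombinant kinases (PDGFr-β, FGFr-1, c-Src), enzyme inhibition IC50. Mean of at least two separate determinations, each done in triplicate; replicate values typically varied under 30%.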

COLO 205 [3] = test: Weight change of COLO 205 cell tumors in mice at […] peroral dose, days 9-23 administration; type: functional, organism-based; parameters: dose 8.9 mg/kg; details: Mus musculus
HT-29 [4] = test: Weight change of HT-29 cell tumors in mice at […] peroral dose, days 15-29 administration; type: functional, organism-based; parameters: dose 8.3 mg/kg; details: Mus musculus
MCF7 [5] = test: Net reduction in tumor burden between first and last treatments of MCF-7 cells in mice at 5 mg/kg peroral dose, days 1-15 administration; type: functional, Mus musculus; details: route oral
Outline: (§2)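 NCr nu/nu nude mice (18–22 g, 6–8 per group, randomized) had tumor fragments, kept by serial passage in nude mice, implanted in the right axilla on day 0. Mice were dosed by average cage weight on the listed days, over a range from toxic to ineffective doses. Vehicle was 50 mM sodium lactate pH 4.0 or 0.5% methyl cellulose suspension. Net log cell kill was taken between first and last treatments.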

C6 [6] = test: C6 cell growth in soft agar with discontinued treatment; type: functional, cell-based, Rattus norvegicus; details: Rattus norvegicus, C6
Outline: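 C6 rat glioma cells given 3-day exposure to a concentration series, then washed free of inhibitor and plated in drug-free soft agar; colonies stained and counted after two weeks. IC50; mean of two experiments, each in duplicate.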

NIH3T3 [7] = test: Growth of NIH3T3 cell colonies in soft agar with continuous treatment; type: functional, cell-based; details: Mus musculus
Outline: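 Soft agar cloning used PDGF-B-transfected NIH3T3 (NIH3T3/PDGF) cells. Cells were exposed 3 days to a concentration series, then plated in soft agar with the matching compound concentration kept present. Colonies were stained and counted after two weeks. IC50; mean of two experiments, each in duplicate.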

Mus musculus [8] = test: Net reduction in tumor burden between the first and last treatments of PDGF-transfected fibroblast cells in mice at 12 mg/kg peroral dose, days 1-15 administration; type: functional; details: route oral; outline: as §2
[9] = target: Proto-oncogene tyrosine-protein kinase Src (Gallus gallus, UniProt P00523); test: Inhibition of avian c-Src tyrosine kinase
COLO 205 [10] = test: Net reduction in tumor burden between first and last treatments of COLO 205 cell tumors in mice at […] peroral dose, days 9-23 administration; type: functional, Mus musculus; details: route oral
C6 [11] = test: C6 cell growth in soft agar with continuous treatment; type: functional, cell-based, Rattus norvegicus; details: Rattus norvegicus, C6
Outline: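 C6 rat glioma cells (F10 Ham's with 15% horse serum, 2.5% fetal calf serum) exposed 3 days to a concentration series, then plated in soft agar with compound still present at the same concentration; colonies stained and counted after two weeks. IC50; mean of two experiments, each in duplicate.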

COLO 205 [12] = test: Ratio of treated and control COLO 205 cell tumor mass in mice at […] peroral dose, days 9-23 administration; type: functional, Mus musculus; details: route oral
COLO 205 [13] = test: Difference in days for treated (T)and control (C) COLO 205 cell tumors to reach 750 mg in mice at […] peroral dose, days 9-23 administration; type: functional, Mus musculus; details: route oral
C6 [14] = test: Difference in days for treated (T) and control (C) C6 glioma cell tumors to reach 750 mg in mice at 10 mg/kg peroral dose, days 1-15 administration; type: functional, Mus musculus; details: route oral
Outline: (§3)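 Nude mice (NCr nu/nu), 18–22 g, 6–8 per group, randomized and implanted with serially passaged tumor fragments in the right axilla on day 0. Dosed by average cage weight. Vehicle was 50 mM sodium lactate buffer, pH 4.0, or a 0.5% methyl cellulose suspension for one compound. Cisplatin was given in saline. T − C is the difference in days for treated and control tumors to reach 750 mg.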

[15] = target: Platelet-derived growth factor receptor (Mus musculus, UniProt P05622+P26618); test: Inhibition of PDGF-induced autophosphorylation of PDGF-R in NIH3T3 cells
C6 [16] = test: Net reduction in tumor burden between first and last treatments of C6 glioma cell tumors in mice at 10 mg/kg peroral dose, days 1-15 administration; type: functional, Mus musculus; details: route oral; outline: as §2
Mus musculus [17] = test: Weight change in PDGF-transfected mouse fibroblasts in mice at 12 mg/kg peroral dose, days 1-15 administration; type: functional; details: route oral
Outline: (§4)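 Tumor-bearing nude mice (NCr nu/nu, 18–22 g, 6–8 per group) were implanted in the right axilla with tumor fragments on day 0 and dosed by average cage weight. Vehicle was 50 mM sodium lactate pH 4.0, or 0.5% methyl cellulose suspension; cisplatin was given in saline. Host body weight change is given as the maximum treatment-related weight loss.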

NIH3T3 [18] = test: Inhibition of NIH3T3 proliferation by sulforhodamine B assay; type: functional, cell-based, Mus musculus; details: Mus musculus, NIH3T3
SK-OV-3 [19] = test: Difference in days for treated (T) and control (C) SKOV-3 cell tumors to reach 750 mg in mice at […] peroral dose, days 15-29 administration; type: functional; details: route oral
A-431 [20] = test: Difference in days for treated (T) and control (C) A431 cell tumors to reach 750 mg in mice at 5 mg/kg peroral dose, days 7-21 administration; type: functional, Mus musculus; details: route oral; outline: as §3
MCF7 [21] = test: Weight change for MCF-7 cell tumors in mice at 5 mg/kg peroral dose, days 1-15 administration; type: functional, organism-based; parameters: dose 5 mg/kg; details: Mus musculus; outline: as §4
[22] = target: Platelet-derived growth factor receptor beta (Mus musculus, UniProt P05622); test: Inhibitory concentration was evaluated against Platelet-derived growth factor receptor beta (PDGFr) tyrosine kinase
Chain of Platelet-derived growth factor receptor beta (P05622 whole entry): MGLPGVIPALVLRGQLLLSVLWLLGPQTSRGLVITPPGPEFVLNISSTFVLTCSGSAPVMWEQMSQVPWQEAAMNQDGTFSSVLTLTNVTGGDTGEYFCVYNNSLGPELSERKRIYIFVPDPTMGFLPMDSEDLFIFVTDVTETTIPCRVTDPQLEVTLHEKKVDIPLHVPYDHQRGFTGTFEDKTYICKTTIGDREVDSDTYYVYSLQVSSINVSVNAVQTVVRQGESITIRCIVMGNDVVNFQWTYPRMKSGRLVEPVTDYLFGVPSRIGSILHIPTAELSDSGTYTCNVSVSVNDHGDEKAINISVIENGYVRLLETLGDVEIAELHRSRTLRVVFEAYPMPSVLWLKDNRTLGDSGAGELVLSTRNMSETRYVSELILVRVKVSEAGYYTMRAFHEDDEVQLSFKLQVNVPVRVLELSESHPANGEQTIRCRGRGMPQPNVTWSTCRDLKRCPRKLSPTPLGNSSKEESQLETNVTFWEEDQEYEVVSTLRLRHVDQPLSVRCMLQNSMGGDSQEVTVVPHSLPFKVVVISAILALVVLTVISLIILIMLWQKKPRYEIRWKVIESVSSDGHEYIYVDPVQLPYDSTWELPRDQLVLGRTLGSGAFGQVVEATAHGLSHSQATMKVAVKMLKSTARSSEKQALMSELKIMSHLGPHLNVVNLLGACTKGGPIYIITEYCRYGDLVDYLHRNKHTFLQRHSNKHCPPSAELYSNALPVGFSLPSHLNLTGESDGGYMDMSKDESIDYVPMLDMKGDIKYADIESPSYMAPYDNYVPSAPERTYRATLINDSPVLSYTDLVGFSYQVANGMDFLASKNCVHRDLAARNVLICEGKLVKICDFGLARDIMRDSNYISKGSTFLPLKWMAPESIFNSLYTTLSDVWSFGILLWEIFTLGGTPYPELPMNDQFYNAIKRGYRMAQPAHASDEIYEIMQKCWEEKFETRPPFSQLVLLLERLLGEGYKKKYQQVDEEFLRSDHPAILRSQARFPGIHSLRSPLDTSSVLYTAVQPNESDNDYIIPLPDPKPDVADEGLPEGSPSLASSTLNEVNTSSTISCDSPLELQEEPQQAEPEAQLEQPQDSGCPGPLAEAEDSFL

MCF7 [23] = test: Difference in days for treated (T) and control (C) MCF-7 cell tumors to reach 750 mg in mice at 5 mg/kg peroral dose, days 1-15 administration; type: functional, Mus musculus; details: route oral; outline: as §3
MCF7 [24] = test: Ratio of treated and control MCF-7 tumor mass in mice at 5 mg/kg peroral dose, days 1-15 administration; type: functional, Mus musculus; details: route oral; outline: as §1
A-431 [25] = test: Net reduction in tumor burden between first and last treatments of A431 cell tumors in mice at 5 mg/kg peroral dose, days 7-21 administration; type: functional, Mus musculus; details: route oral; outline: as §2
NIH3T3 [26] = test: Growth of NIH3T3 cell colonies in soft agar with discontinued treatment; type: functional, cell-based; details: Mus musculus
Outline: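 PDGF-B-transfected NIH3T3 (NIH3T3/PDGF) cells exposed 3 days to a concentration series, washed free of inhibitor, plated in drug-free soft agar; colonies stained and counted after two weeks. IC50; mean of two experiments, each in duplicate.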

C6 [27] = test: Inhibition of C6 cell proliferation in sulforhodamine B assay; type: functional, cell-based, Rattus norvegicus; details: Rattus norvegicus, C6
Outline: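 C6 rat glioma cells (F10 Ham's, 15% horse serum, 2.5% fetal calf serum) seeded and allowed 24 h to attach, then given serial 2-fold compound dilutions; 4 d at 37 °C, 5% CO2; growth read by sulforhodamine B staining. IC50; mean of two experiments, each in triplicate.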

Mus musculus [28] = test: Difference in days for treated (T) and control (C) PDGF-transfected mouse fibroblast tumors to reach 750 mg in mice at 12 mg/kg peroral dose, days 1-15 administration; type: functional; details: route oral; outline: as §3
Mus musculus [29] = test: Ratio of treated and control PDGF-transfected mouse fibroblast tumor mass in mice at 12 mg/kg peroral dose, days 1-15 administration; type: functional; details: route oral; outline: as §1
A-431 [30] = test: Weight change of A431 cell tumors in mice at 5 mg/kg peroral dose, days 7-21 administration; type: functional, Mus musculus; details: route oral; outline: as §4
SK-OV-3 [31] = test: Weight change of SK-OV-3 cell tumors in mice at […] peroral dose, days 15-29 administration; type: functional, organism-based; parameters: dose 8.9 mg/kg
HT-29 [32] = test: Difference in days for treated (T) and control (C) HT-29 cell tumors to reach 750 mg in mice at […] peroral dose, days 15-29 administration; type: functional, Mus musculus; details: route oral
[33] = target: Platelet-derived growth factor receptor (PDGFr) (Rattus norvegicus, UniProt P20786+Q05030); test: Inhibition of PDGF-induced autophosphorylation of PDGF-R in C6 cells
SK-OV-3 [34] = test: Ratio of treated and control SKOV-3 cell tumor mass in mice at […] peroral dose, days 15-29 administration; type: functional; details: route oral
C6 [35] = test: Weight change of C6 glioma tumor cells in mice at 10 mg/kg peroral dose, days 1-15 administration; type: functional, Mus musculus; details: route oral; outline: as §4
A-431 [36] = test: Ratio of treated and control A431 cell tumor mass in mice at 5 mg/kg peroral dose, days 7-21 administration; type: functional, Mus musculus; details: route oral; outline: as §1

CCN(CC)CCOc1ccc(Nc2ncc3cc(-c4c(Cl)cccc4Cl)c(=O)n(CC)c3n2)cc1
Ratio (C6 [1]): 56% | IC50 [2]: 30 nM | Weight change (COLO 205 [3]): Weight gain | Weight change (HT-29 [4]): Weight gain | Net cell kill (MCF7 [5]): 0.2 log10 | IC50 (C6 [6]): 400 nM | IC50 (NIH3T3 [7]): 1.5 nM | Net cell kill (Mus musculus [8]): -1.2 log10 | IC50 [9]: 17 nM | Net cell kill (COLO 205 [10]): -0.2 log10 | IC50 (C6 [11]): 120 nM | Ratio (COLO 205 [12]): 57% | T-C (COLO 205 [13]): 10.3 days | T-C (C6 [14]): 3 days | IC50 [15]: 1.7 nM | Net cell kill (C6 [16]): -0.9 log10 | Weight change (Mus musculus [17]): -2.6 g | IC50 (NIH3T3 [18]): 410 nM | T-C (SK-OV-3 [19]): -0.8 days | T-C (A-431 [20]): 3.3 days | Weight change (MCF7 [21]): Weight gain | IC50 [22]: 150 nM | T-C (MCF7 [23]): 18.3 days | Ratio (MCF7 [24]): 51% | Net cell kill (A-431 [25]): -0.6 log10 | IC50 (NIH3T3 [26]): 17 nM | IC50 (C6 [27]): 350 nM | T-C (Mus musculus [28]): 5.9 days | Ratio (Mus musculus [29]): 13% | Weight change (A-431 [30]): -2.7 g | Weight change (SK-OV-3 [31]): Weight gain | T-C (HT-29 [32]): -4.8 days | IC50 [33]: 1 nM | Ratio (SK-OV-3 [34]): 106% | Weight change (C6 [35]): -1.2 g | Ratio (A-431 [36]): 96%
